Measurements taken from ChEMBL document CHEMBL1123990, “The in vitro dental plaque inhibitory properties of a series of N-[1-alkyl-4(1H)-pyridinylidene]alkylamines” (1988).
In brackets after ≈: the same amount, converted by molar mass. Activity calls are given as the source filed them. The rule behind the calls is not given here.

Columns and labels:
[1] = system: Streptococcus sobrinus; experiment: Plaque bactericidal index against Streptococcus sobrinus 6715-13 measured as chlorohexidine coefficient; assay type: functional
Summary of the method: (§1)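 Hydroxylapatite-grown plaques were exposed once daily for 2 min to varying concentrations of agent until the organisms were killed. The highest level tested was 0.2% w/v for 5 days. Tests were run in duplicate. PBI is the concentration (mM) × duration (min) × frequency (days) needed for plaque kill. CC is the chlorhexidine PBI divided by the test-agent PBI.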

[2] = system: Actinomyces viscosus; experiment: Plaque bactericidal index against Actinomyces viscosus M-100 measured as chlorohexidine coefficient; assay type: functional; summary of the method: as §1
[3] = system: Streptococcus sobrinus; experiment: Chlorohexidine coefficient for Streptococcus sobrinus 6715-13; assay type: functional; summary of the method: as §1
[4] = system: Actinomyces viscosus; experiment: Chlorohexidine coefficient for Actinomyces viscosus M-100; assay type: functional; summary of the method: as §1
[5] = system: Streptococcus sobrinus; experiment: Minimal bactericidal concentration against Streptococcus sobrinus 6715-13; assay type: functional
Summary of the method: (§2)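 Plaques were grown on standardized ceramic hydroxylapatite plates and immersed once in agent for 30 min. They were rinsed with sterile distilled water, moved to fresh broth and incubated anaerobically at 37 °C. Kill meant no further culture acid production, no turbidity change, and no growth when 48-h post-treatment plaque samples were subcultured. Tests were run in duplicate.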

[6] = system: Streptococcus sobrinus; experiment: Minimal bactericidal concentration against Streptococcus sobrinus 6715-13.; assay type: functional; summary of the method: as §2
[7] = system: Streptococcus sobrinus; experiment: Plaque bactericidal index against Streptococcus sobrinus 6715-13 measured as chlorohexidine coefficient; d=Not bactericidal at highest concentration tested (0.2% w/v, 2min, 5 days); assay type: functional, organism-based; summary of the method: as §1
[8] = system: Actinomyces viscosus; experiment: Plaque bactericidal index against Actinomyces viscosus M-100 measured as chlorohexidine coefficient; d=Not bactericidal at highest concentration tested (0.2% w/v, 2min, 5 days); assay type: functional, organism-based; summary of the method: as §1
[9] = system: Actinomyces viscosus; experiment: Plaque bactericidal index against Actinomyces viscosus M-100 measured as chlorohexidine coefficient; not bactericidal at highest concentration tested (0.2% w/v, 2min, 5 days); assay type: functional, organism-based; summary of the method: as §1
[10] = system: Streptococcus sobrinus; experiment: Minimal bactericidal concentration against d Streptococcus sobrinus 6715-13; Not active at 20 mM; assay type: functional, organism-based; summary of the method: as §2

Structure (SMILES)	PBI [1]	PBI [2]	CC [3]	CC [4]	MBC [5]	MBC [6]	PBI [7]	PBI [8]	PBI [9]	MBC [10]
Br.CCCCCCCCCN=c1ccn(CCCCCCCC)cc1	9.7	9.7	2.6	1.9	1210 µM	–	–	–	–	–
CCCCCCCn1ccc(=NCCCCCC)cc1.Cl	12.8	6.4	2	3	–	1600 µM	–	–	–	–
CCCCCCCCCN=c1ccn(CCCCCC)cc1.Cl	2.9	2.9	8.8	6.6	290 µM	–	–	–	–	–
CCCCCCCCCCN=c1ccn(CCCCC)cc1.Cl	3	5.9	8.5	3.2	290 µM	–	–	–	–	–
CCCCCCCCCn1ccc(=NCCCCCC)cc1.Cl	2.9	8.8	8.8	2.2	290 µM	–	–	–	–	–
N=C(NCCCCCCNC(=N)NC(=N)Nc1ccc(Cl)cc1)NC(=N)Nc1ccc(Cl)cc1 [CHLORHEXIDINE]	25.6	19.2	–	–	3200 µM (≈ 1620 µg/mL)	–	–	–	–	–
CCCCCCCCN=c1ccn(Cc2ccc(Cl)cc2)cc1.Cl	10.9	5.4	2.3	3.6	270 µM	–	–	–	–	–
CCCCCCCCCCCCN=c1ccn(C)cc1.I	12.4	19.2	2.1	1	1240 µM	–	–	–	–	–
CCCCCCN=c1ccn(CCCCCC)cc1	–	–	–	–	1580 µM (≈ 415 µg/mL)	–	Not bactericidal	Not bactericidal	–	–
CCCCCCCCCn1ccc(=NCCCCCCCC)cc1.Cl	13.3	13.3	1.9	1.4	1350 µM	–	–	–	–	–
CCCCCCCCN=c1ccn(Cc2ccccc2)cc1.Cl	24	12	1.1	1.6	1500 µM	–	–	–	–	–
Br.CCCCC(CC)CN=c1ccn(CC(CC)CCCC)cc1 (centres undefined)	20	20	1.3	1	1250 µM	–	–	–	–	–
CN=c1ccn(C)cc1	–	–	–	–	–	–	Not bactericidal	–	Not bactericidal	inactive
Br.CCCCCCCN=c1ccn(CCCCCCC)cc1	8	5.4	3.2	4	1350 µM	–	–	–	–	–
